Residues, ends and D or L forms follow the SMILES beside them. *: point of attachment. Propyl(2R-PamO,3-PamO) = CCCCCCCCCCCCCCCC(=O)OC[C@H](C*)OC(=O)CCCCCCCCCCCCCCC; X1 = CC(=O)NCCCOCCOCCOCCCNC(=O)COCC(=O)*
Key:
Toll-like receptor 2 [1] = target: T1, Toll-like receptor 2 (Homo sapiens, UniProt O60603); test: Displacement of Eu-DTPA from human TLR2 expressed in HEK293 cells after 1 hr
Summary of the method: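 Live-cell europium TRF competition binding in HEK-293/hTLR2 (poly-D-lysine plates) or SU.86.86 cells grown 2 days to ~80% confluence. Unlabeled ligand 1 μM to 0.01 nM plus 90 nM Eu-DTPA-labeled tracer, 1 h at 37°C; three washes, enhancement solution 30 min at 37°C, read at 340 nm excitation/615 nm emission with time delay.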

Toll-like receptor 2 [2] = target: T1, Toll-like receptor 2; test: Agonist activity at human TLR2 expressed in HEK293 cells assessed as induction of NF-kappaB signaling after 24 hrs by luminescence based luciferase reporter gene assay
Toll-like receptor 2 [3] = target: T1, Toll-like receptor 2; test: Displacement of Eu-DTPA from human TLR2 expressed in SU.86.86 cells after 1 hr

T1 sequence (O60603 whole entry): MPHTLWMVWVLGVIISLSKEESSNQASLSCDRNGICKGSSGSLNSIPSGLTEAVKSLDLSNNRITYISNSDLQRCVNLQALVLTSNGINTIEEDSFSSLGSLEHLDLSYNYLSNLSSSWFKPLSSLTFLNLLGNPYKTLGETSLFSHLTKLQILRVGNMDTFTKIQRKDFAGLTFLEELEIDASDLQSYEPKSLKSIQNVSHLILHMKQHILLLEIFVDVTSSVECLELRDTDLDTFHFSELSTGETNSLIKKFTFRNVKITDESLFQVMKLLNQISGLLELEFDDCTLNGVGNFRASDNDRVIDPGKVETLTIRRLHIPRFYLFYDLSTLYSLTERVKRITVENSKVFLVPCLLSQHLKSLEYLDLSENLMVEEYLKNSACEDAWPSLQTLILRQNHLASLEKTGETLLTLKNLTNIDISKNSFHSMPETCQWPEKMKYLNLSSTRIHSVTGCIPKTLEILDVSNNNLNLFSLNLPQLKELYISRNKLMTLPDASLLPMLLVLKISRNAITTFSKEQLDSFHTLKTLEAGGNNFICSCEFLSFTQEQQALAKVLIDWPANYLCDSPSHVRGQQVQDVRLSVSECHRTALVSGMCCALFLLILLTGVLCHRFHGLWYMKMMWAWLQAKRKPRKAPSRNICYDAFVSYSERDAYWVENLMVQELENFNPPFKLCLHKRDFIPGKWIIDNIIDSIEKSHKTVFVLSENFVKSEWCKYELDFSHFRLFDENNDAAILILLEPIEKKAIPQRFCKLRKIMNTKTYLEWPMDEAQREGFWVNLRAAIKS

| Ki (Toll-like receptor 2 [1]) [nM] | EC50 (Toll-like receptor 2 [2]) [nM] | Ki (Toll-like receptor 2 [3]) [nM] | SMILES |
| --- | --- | --- | --- |
| 11 | 34 | 67 | CCCCCCCCCCCCCCCC(=O)OCC(CSCC(NC(=O)COCC(=O)NCCCOCCOCCOCCCNC(=O)CCSC1CC(=O)N(CCNC(=O)CCCCC[N+]2=C(/C=C/C=C/C=C3/Cc4cc(S(=O)(=O)O)ccc4N3CC)Cc3cc(S(=O)(=O)[O-])ccc32)C1=O)C(=O)NCC(=O)NC(CO)C(=O)NCCCOCCOCCOCCCNC(=O)COCC(N)=O)OC(=O)CCCCCCCCCCCCCCC (centres undefined) |
|  | 25 |  | CCCCCCCCCCCCCCCC(=O)OC[C@H](CSC[C@H](NC(=O)COCC(=O)NCCCOCCOCCOCCCNC(C)=O)C(=O)N[C@@H](CO)C(=O)N[C@@H](CCCNC(=N)N)C(=O)N[C@@H](Cc1ccccc1)C(=O)N[C@@H](CC(=O)O)C(=O)N[C@@H](CCC(=O)O)C(=O)N[C@@H](CC(=O)O)C(=O)N[C@@H](CC(=O)O)C(=O)N[C@@H](CC(C)C)C(=O)N[C@@H](CCC(=O)O)C(N)=O)OC(=O)CCCCCCCCCCCCCCC (X1-C(Propyl(2R-PamO,3-PamO))SRFDEDDLE-NH2) |
